We go through two compounds from ChEMBL document CHEMBL1255169, “Synthesis, structure-affinity relationships, and radiolabeling of selective high-affinity 5-HT4 receptor ligands as prospective imaging probes for positron emission tomography” (J Med Chem, 2010).

Some results are limits rather than exact numbers.

Assay [1] addresses 5-hydroxytryptamine receptor 1D (Homo sapiens, UniProt P28221). Nature of the assay: Binding affinity to human 5-HT1D receptor.
Assay [2] addresses T1, 5-hydroxytryptamine receptor 2C (Homo sapiens, UniProt P28335).
T1 sequence (P28335 whole entry): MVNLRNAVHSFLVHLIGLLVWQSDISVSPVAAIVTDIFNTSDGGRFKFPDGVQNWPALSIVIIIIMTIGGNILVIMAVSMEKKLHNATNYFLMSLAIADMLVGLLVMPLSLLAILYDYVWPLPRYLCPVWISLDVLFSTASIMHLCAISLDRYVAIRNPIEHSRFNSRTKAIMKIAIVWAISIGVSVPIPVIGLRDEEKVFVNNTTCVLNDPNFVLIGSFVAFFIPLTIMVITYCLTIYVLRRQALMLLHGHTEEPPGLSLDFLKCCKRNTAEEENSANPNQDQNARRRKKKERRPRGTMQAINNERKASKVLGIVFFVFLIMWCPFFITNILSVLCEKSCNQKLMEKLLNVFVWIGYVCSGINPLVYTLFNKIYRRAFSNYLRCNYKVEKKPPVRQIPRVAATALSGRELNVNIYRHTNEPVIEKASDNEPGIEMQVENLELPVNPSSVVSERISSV
In words: Binding affinity to human 5-HT2C receptor.

In assay [3] the target is 5-hydroxytryptamine receptor 6 (Homo sapiens, UniProt P50406). In words: Binding affinity to human 5-HT6 receptor.
The target of assay [4] is T2, Alpha-1A adrenergic receptor (Homo sapiens, UniProt P35348).
T2 sequence (P35348 whole entry): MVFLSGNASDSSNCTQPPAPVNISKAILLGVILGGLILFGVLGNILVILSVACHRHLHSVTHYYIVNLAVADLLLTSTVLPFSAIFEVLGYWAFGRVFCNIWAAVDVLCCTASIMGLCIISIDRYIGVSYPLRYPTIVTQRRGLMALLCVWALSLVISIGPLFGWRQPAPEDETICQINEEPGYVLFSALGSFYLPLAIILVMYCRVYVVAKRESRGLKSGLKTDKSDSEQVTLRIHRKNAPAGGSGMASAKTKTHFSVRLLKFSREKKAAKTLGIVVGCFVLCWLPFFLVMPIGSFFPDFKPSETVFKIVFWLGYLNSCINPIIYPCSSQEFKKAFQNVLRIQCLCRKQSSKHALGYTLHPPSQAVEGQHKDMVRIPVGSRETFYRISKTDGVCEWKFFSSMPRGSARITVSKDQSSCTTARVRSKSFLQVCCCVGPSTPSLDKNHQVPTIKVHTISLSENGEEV
In words: Binding affinity to human adrenergic alpha1A receptor.

Assay [5] concerns the target T3, Alpha-1B adrenergic receptor (Homo sapiens, UniProt P35368).
T3 sequence (P35368 whole entry): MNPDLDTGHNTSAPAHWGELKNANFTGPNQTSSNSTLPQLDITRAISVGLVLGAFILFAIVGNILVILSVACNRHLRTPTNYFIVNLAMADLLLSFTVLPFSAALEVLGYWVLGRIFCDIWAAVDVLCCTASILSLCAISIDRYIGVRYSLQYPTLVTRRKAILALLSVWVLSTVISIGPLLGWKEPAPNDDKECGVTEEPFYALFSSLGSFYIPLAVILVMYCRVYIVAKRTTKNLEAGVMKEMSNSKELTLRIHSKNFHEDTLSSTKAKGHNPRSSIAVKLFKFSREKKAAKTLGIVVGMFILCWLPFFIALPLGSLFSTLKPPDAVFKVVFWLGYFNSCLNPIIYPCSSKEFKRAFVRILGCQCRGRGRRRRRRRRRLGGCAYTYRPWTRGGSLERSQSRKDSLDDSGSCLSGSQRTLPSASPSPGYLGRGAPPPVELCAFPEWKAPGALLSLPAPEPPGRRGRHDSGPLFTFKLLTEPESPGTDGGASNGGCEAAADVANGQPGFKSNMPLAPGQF
Nature of the assay: Binding affinity to human adrenergic Alpha-1B receptor.

Assay [6] addresses T4, Alpha-2B adrenergic receptor (Homo sapiens, UniProt P18089).
T4 sequence (P18089 whole entry): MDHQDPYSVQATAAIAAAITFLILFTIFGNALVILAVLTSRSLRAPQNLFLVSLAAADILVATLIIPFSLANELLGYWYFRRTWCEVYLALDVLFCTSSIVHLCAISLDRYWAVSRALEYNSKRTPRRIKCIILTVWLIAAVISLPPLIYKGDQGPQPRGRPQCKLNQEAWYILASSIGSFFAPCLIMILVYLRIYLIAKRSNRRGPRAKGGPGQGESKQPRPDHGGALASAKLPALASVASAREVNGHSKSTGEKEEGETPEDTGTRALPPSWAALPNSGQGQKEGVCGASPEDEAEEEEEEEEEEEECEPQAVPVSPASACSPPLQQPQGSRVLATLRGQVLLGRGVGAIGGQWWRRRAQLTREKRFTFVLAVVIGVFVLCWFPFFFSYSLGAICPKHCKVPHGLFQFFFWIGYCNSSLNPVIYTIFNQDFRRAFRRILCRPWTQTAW
In words: Binding affinity to human adrenergic alpha2B receptor. Summed up:
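Radioligand binding run by the NIMH Psychoactive Drug Screening Program as part of a broad receptor and binding-site panel, which included α1A, α1B, α1D and α2A–C subtypes. Affinity is expressed as Ki.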

The target in assay [7] is T5, Alpha-2C adrenergic receptor (Homo sapiens, UniProt P18825).
T5 sequence (P18825 whole entry): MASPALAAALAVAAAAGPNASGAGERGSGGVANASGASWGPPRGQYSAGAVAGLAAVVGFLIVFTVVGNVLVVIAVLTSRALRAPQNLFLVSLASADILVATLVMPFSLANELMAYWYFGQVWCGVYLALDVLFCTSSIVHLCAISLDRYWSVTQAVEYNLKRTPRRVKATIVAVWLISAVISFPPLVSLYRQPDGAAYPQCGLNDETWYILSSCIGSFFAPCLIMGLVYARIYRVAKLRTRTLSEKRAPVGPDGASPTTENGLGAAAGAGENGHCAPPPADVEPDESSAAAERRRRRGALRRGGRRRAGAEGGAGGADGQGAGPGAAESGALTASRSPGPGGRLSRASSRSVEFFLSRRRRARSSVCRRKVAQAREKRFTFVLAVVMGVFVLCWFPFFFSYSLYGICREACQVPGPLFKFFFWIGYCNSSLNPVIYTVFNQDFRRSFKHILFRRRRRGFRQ
Nature of the assay: Binding affinity to human adrenergic Alpha-2C receptor.

In assay [8] the target is Sigma non-opioid intracellular receptor 1 (Rattus norvegicus, UniProt Q9R0C9). In words: Binding affinity to rat sigma 1 receptor.
The nature of assay [9]: Binding affinity to BZP receptor in rat brain. The assay is classed as tissue-based.
For assay [10], the target named is GABA-A receptor; agonist GABA site. In words: Binding affinity to human GABAA receptor. Type of assay: protein-complex assay.
Assay [11] concerns the target Kappa-type opioid receptor (Homo sapiens, UniProt P41145). Nature of the assay: Binding affinity to human kappa opioid receptor.
For a further assay, the target named is Mu-type opioid receptor (Homo sapiens, UniProt P35372). Nature of the assay: Binding affinity to human mu opioid receptor.
Assay [12] concerns the target Muscarinic acetylcholine receptor M2 (Homo sapiens, UniProt P08172). Nature of the assay: Binding affinity to human muscarinic M2 receptor.
Assay [13] addresses Muscarinic acetylcholine receptor M4 (Homo sapiens, UniProt P08173). Nature of the assay: Binding affinity to human muscarinic M4 receptor.
Assay [14] deals with Sodium-dependent noradrenaline transporter (Homo sapiens, UniProt P23975). In words: Binding affinity to human NET.
Chain of Sodium-dependent noradrenaline transporter (P23975 whole entry): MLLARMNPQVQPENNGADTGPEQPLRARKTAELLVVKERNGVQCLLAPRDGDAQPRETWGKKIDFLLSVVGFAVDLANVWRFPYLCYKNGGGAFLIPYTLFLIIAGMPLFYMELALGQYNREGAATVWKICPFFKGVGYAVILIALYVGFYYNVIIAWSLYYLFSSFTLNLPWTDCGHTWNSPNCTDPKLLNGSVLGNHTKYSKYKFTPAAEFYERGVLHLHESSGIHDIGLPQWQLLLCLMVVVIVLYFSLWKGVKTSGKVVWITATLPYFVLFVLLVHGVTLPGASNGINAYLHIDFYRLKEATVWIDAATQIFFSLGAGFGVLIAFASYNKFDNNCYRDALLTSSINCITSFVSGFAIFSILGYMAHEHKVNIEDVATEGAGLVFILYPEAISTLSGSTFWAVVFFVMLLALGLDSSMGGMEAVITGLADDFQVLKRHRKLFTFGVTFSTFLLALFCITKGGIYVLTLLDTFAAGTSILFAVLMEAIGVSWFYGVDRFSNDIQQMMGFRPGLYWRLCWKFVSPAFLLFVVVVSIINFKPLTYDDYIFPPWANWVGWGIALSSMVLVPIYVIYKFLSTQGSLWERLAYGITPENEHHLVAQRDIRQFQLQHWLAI

Chain of Muscarinic acetylcholine receptor M2 (P08172 whole entry): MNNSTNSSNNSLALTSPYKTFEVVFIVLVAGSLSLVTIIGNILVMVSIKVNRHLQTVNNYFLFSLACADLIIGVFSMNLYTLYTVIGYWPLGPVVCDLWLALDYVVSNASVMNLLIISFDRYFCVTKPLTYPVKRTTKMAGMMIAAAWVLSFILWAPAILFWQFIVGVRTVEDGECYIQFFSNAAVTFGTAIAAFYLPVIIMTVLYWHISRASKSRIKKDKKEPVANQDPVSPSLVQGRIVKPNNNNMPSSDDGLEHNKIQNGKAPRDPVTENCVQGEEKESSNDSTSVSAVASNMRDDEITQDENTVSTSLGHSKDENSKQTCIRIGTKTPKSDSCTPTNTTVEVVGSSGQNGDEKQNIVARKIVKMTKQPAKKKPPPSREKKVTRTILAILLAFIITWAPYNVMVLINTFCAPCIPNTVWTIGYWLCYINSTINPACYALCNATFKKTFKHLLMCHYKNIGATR
Chain of 5-hydroxytryptamine receptor 1D (P28221 whole entry): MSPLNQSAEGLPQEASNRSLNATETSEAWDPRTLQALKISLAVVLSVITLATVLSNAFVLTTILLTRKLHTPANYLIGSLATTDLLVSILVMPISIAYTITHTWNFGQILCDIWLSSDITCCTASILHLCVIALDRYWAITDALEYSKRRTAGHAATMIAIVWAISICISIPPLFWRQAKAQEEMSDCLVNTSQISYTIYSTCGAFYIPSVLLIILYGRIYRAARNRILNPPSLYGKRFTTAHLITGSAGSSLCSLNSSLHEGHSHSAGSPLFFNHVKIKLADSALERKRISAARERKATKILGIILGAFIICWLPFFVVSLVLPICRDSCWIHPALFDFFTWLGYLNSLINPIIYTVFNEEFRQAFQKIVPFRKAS
Chain of Sigma non-opioid intracellular receptor 1 (Q9R0C9 whole entry): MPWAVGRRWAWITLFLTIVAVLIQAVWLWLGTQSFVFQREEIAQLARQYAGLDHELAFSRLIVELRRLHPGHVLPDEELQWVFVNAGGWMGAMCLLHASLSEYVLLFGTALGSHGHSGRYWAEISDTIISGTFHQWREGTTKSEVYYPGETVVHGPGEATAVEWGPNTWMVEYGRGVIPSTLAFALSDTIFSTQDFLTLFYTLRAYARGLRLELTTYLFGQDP
Chain of Mu-type opioid receptor (P35372 whole entry): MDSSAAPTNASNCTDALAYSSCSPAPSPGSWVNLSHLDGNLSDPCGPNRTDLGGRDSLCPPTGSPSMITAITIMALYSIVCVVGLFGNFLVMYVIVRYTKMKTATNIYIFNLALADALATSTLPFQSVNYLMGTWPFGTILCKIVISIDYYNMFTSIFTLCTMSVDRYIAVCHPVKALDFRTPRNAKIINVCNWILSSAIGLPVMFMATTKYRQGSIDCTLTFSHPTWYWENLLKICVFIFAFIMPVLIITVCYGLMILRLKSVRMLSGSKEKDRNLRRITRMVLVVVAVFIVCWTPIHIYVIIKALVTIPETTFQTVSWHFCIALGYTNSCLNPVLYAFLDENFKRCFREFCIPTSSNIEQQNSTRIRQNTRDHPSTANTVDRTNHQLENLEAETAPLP
Chain of 5-hydroxytryptamine receptor 6 (P50406 whole entry): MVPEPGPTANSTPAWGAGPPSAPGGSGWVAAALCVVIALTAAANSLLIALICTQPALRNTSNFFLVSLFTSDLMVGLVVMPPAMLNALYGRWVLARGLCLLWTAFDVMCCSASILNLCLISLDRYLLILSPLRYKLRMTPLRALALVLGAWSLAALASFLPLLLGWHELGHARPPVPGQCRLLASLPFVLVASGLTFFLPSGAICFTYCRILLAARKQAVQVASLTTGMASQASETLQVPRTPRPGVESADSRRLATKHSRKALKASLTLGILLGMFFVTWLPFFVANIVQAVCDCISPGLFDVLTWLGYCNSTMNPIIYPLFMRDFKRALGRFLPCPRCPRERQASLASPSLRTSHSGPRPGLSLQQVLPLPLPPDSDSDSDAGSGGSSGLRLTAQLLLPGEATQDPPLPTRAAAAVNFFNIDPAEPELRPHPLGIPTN
Chain of Muscarinic acetylcholine receptor M4 (P08173 whole entry): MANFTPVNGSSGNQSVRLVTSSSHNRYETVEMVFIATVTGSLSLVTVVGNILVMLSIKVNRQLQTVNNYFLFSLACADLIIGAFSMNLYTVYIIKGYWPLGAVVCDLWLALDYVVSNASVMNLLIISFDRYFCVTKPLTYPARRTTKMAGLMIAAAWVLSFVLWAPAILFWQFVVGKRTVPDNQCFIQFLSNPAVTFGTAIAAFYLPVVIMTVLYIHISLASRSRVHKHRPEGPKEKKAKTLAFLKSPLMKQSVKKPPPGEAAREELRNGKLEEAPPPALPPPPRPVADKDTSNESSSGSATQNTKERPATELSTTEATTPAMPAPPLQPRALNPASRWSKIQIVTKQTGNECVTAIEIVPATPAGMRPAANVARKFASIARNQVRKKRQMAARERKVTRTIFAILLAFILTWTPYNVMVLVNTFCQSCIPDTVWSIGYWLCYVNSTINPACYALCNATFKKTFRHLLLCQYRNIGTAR
Chain of Kappa-type opioid receptor (P41145 whole entry): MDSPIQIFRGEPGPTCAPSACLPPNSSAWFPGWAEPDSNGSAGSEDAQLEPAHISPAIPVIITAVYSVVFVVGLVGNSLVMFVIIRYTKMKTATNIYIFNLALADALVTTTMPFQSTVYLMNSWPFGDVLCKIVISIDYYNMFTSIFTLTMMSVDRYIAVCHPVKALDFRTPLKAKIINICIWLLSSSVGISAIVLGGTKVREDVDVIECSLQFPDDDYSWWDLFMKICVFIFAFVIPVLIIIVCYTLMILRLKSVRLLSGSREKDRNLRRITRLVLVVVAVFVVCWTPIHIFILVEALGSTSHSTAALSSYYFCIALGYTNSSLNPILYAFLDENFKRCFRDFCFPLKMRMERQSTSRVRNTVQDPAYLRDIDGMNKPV

What is called Ki is the equilibrium dissociation constant of an inhibitor or competing ligand from its target. A lower Ki goes with a stronger hold on the target. With `CCCCN1CCC(COC(=O)c2ccc(N)c(OC)c2)CC1`, the Ki in assay [1] is 5.69 µM; in assay [2], more than 10000 nM; in assay [3], more than 10000 nM; in [4], more than 10000 nM; in assay [5], 4.23 µM; in assay [6] it was more than 10000 nM. In addition, the Ki in assay [7] was 989 nM; in assay [8], 211 nM; in [9] it was more than 10 µM; in assay [10], more than 10 µM; in assay [11], more than 10 µM; on Mu-type opioid receptor, more than 10 µM. Besides, the Ki was more than 10000 nM in assay [12], 2580 nM in assay [13] and more than 10 µM in assay [14].
`CCCCN1CCC(COC(=O)c2cc(Cl)c(NC)c3c2OCCO3)CC1`: the Ki in assay [1] is 1.3 µM; in [2], 685 nM; in assay [3], 489 nM; in [4], 522 nM; in assay [5] it was more than 10 µM; in [6], 671 nM. The Ki in assay [7] was 556 nM; in assay [8], 60 nM; in assay [9], more than 10 µM; in assay [10] it was more than 10 µM; in assay [11], more than 10 µM; on Mu-type opioid receptor, more than 10 µM. The Ki in assay [12] amounted to 433 nM; in assay [13], 760 nM; in assay [14], 3.23 µM.
